Results reported in ChEMBL document CHEMBL1138404, “Bisindole alkaloids of the topsentin and hamacanthin classes from a marine sponge Spongosorites sp” (J Nat Prod, 2007).
In brackets after ≈: the same amount, converted by molar mass.

Key:
Staphylococcus aureus [1] = test: Antibacterial activity against methicillin-resistant Staphylococcus aureus 285; format: functional
In short: (§1)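 Agar dilution MIC: Mueller Hinton agar plates containing 17 serial dilutions of sample (final 25 to 0.002 μg/mL), meropenem and imipenem as standards. Strains grown 18 h at 37 °C in Fleisch extract broth (10% horse serum for some strains), spotted onto plates by automatic inoculator; MIC read after 18 h incubation.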

Staphylococcus aureus [2] = test: Antibacterial activity against methicillin-resistant Staphylococcus aureus 503; format: functional; in short: as §1
[3] = Cytotoxicity against human A549 cell line; format: cell-based; details: A549 cells, read-out: ED50 (the source's name)
[4] = Cytotoxicity against human SK-OV-3 cell line; format: cell-based; details: SK-OV-3 cells, read-out: ED50 (the source's name)
[5] = Cytotoxicity against human SK-MEL-2 cell line; format: cell-based; details: SK-MEL-2 cells, read-out: ED50 (the source's name)
[6] = Cytotoxicity against human XF498 cell line; format: cell-based; details: XF498 cells, read-out: ED50 (the source's name)
[7] = Cytotoxicity against human HCT15 cell line; format: cell-based; details: HCT-15 cells, read-out: ED50 (the source's name)
Streptococcus pyogenes [8] = test: Antibacterial activity against methicillin-resistant Streptococcus pyogenes 308A; format: functional; in short: as §1
Streptococcus pyogenes [9] = test: Antibacterial activity against methicillin-resistant Streptococcus pyogenes 77A; format: functional; in short: as §1
Staphylococcus aureus [10] = test: Antibacterial activity against methicillin-resistant Staphylococcus aureus SG511; format: functional; in short: as §1
Escherichia coli [11] = test: Antibacterial activity against […] Escherichia coli DC2; format: functional; in short: as §1
Pseudomonas aeruginosa [12] = test: Antibacterial activity against […] Pseudomonas aeruginosa 1592E; format: functional; in short: as §1
Pseudomonas aeruginosa [13] = test: Antibacterial activity against […] Pseudomonas aeruginosa 1771; format: functional; in short: as §1
Pseudomonas aeruginosa [14] = test: Antibacterial activity against […] Pseudomonas aeruginosa 1771M; format: functional; in short: as §1
Klebsiella oxytoca = test: Antibacterial activity against […] Klebsiella oxytoca 1082E; format: functional; in short: as §1
Enterobacter cloacae [15] = test: Antibacterial activity against […] Enterobacter cloacae 1321E; format: functional; in short: as §1
Escherichia coli [16] = test: Antibacterial activity against […] Escherichia coli 078; format: functional; in short: as §1
Escherichia coli [17] = test: Antibacterial activity against […] Escherichia coli DC0; format: functional; in short: as §1
Escherichia coli [18] = test: Antibacterial activity against […] Escherichia coli TEM; format: functional; in short: as §1
Escherichia coli [19] = test: Antibacterial activity against […] Escherichia coli 1507E; format: functional; in short: as §1
Pseudomonas aeruginosa [20] = test: Antibacterial activity against […] Pseudomonas aeruginosa 9027; format: functional; in short: as §1
Salmonella typhimurium = test: Antibacterial activity against […] Salmonella Typhimurium; format: functional, Salmonella enterica subsp. enterica serovar Typhimurium; details: Salmonella enterica; in short: as §1
Enterococcus faecium = test: Antibacterial activity against […] Streptococcus faecium MD8b; format: functional; in short: as §1
Enterobacter cloacae [21] = test: Antibacterial activity against […] Enterobacter cloacae P99; format: functional; in short: as §1
Klebsiella aerogenes = test: Antibacterial activity against […] Klebsiella aerogenes 1522E; format: functional; in short: as §1

| Compound | MIC (Staphylococcus aureus [1]) [µg/mL] | MIC (Staphylococcus aureus [2]) [µg/mL] | CC50 [3] [µg/mL] | CC50 [4] [µg/mL] | CC50 [5] [µg/mL] | CC50 [6] [µg/mL] | CC50 [7] [µg/mL] | MIC (Streptococcus pyogenes [8]) [µg/mL] | MIC (Streptococcus pyogenes [9]) [µg/mL] | MIC (Staphylococcus aureus [10]) [µg/mL] | MIC (Escherichia coli [11]) [µg/mL] | MIC (Pseudomonas aeruginosa [12]) [µg/mL] | MIC (Pseudomonas aeruginosa [13]) [µg/mL] | MIC (Pseudomonas aeruginosa [14]) [µg/mL] | MIC (Klebsiella oxytoca) [µg/mL] | MIC (Enterobacter cloacae [15]) [µg/mL] | MIC (Escherichia coli [16]) [µg/mL] | MIC (Escherichia coli [17]) [µg/mL] | MIC (Escherichia coli [18]) [µg/mL] | MIC (Escherichia coli [19]) [µg/mL] | also measured |
| --- | --- | --- | --- | --- | --- | --- | --- | --- | --- | --- | --- | --- | --- | --- | --- | --- | --- | --- | --- | --- | --- |
| O=C1NC[C@@H](c2c[nH]c3ccccc23)N=C1c1c[nH]c2ccccc12 | > 25 | > 25 | 11.7 (≈ 35.6 µM) | 12.6 (≈ 38.4 µM) | 13.7 (≈ 41.7 µM) | 24.1 (≈ 73.4 µM) | 4.79 (≈ 14.6 µM) | > 25 | > 25 | > 25 | > 25 | 25 (≈ 76.1 µM) | 25 (≈ 76.1 µM) | > 25 | > 25 | > 25 | > 25 | > 25 | > 25 | > 25 | MIC (Pseudomonas aeruginosa [20]): > 25 µg/mL; MIC (Salmonella typhimurium): > 25 µg/mL; MIC (Enterococcus faecium): > 25 µg/mL; MIC (Enterobacter cloacae [21]): > 25 µg/mL; MIC (Klebsiella aerogenes): > 25 µg/mL |
| O=C1NC[C@@H](c2c[nH]c3ccccc23)N[C@H]1c1c[nH]c2cc(Br)ccc12 | > 25 | > 25 | 9.67 (≈ 23.6 µM) | 5.67 (≈ 13.9 µM) | > 10 | 9.74 (≈ 23.8 µM) | > 10 | 25 (≈ 61.1 µM) | > 25 | > 25 | > 25 | > 25 | > 25 | > 25 | > 25 | > 25 | > 25 | > 25 | > 25 | > 25 | MIC (Pseudomonas aeruginosa [20]): > 25 µg/mL; MIC (Salmonella typhimurium): > 25 µg/mL; MIC (Enterococcus faecium): > 25 µg/mL; MIC (Enterobacter cloacae [21]): > 25 µg/mL; MIC (Klebsiella aerogenes): > 25 µg/mL |
| O=C1NC[C@@H](c2c[nH]c3cc(Br)ccc23)N=C1c1c[nH]c2ccccc12 [(R)-6'-DEBROMOHAMACANTHIN B] | 12.5 (≈ 30.7 µM) | 12.5 (≈ 30.7 µM) | 3.71 (≈ 9.11 µM) | 8.5 (≈ 20.9 µM) | 7.6 (≈ 18.7 µM) | 8.3 (≈ 20.4 µM) | 4.2 (≈ 10.3 µM) | 6.3 (≈ 15.5 µM) | 12.5 (≈ 30.7 µM) | 12.5 (≈ 30.7 µM) | 25 (≈ 61.4 µM) | > 25 | 25 (≈ 61.4 µM) | 25 (≈ 61.4 µM) | 25 (≈ 61.4 µM) | > 25 | > 25 | > 25 | > 25 | > 25 | MIC (Pseudomonas aeruginosa [20]): > 25 µg/mL; MIC (Salmonella typhimurium): > 25 µg/mL; MIC (Enterococcus faecium): > 25 µg/mL; MIC (Enterobacter cloacae [21]): > 25 µg/mL; MIC (Klebsiella aerogenes): > 25 µg/mL |
